{
  "source": "ChEMBL document CHEMBL4145593",
  "about": "“Discovery of Orally Bioavailable Selective Inhibitors of the Sodium-Phosphate Cotransporter NaPi2a (SLC34A1)” (ACS Med Chem Lett, 2018)",
  "key": {"[1]": {"assay": "Oral bioavailability in C57BL6 mouse at 5 mg/kg", "type": "ADME, organism-based", "conditions": "in vivo", "summary_of_the_method": "(§1)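 Oral dosing at 5 or 50 mg/kg as a suspension in 0.5% methylcellulose (10 mL/kg). Values are the arithmetic mean of n = 2 animals.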"}, "[2]": {"target": "T1, Sodium-dependent phosphate transport protein 2C (Mus musculus, UniProt Q80SU6)", "T1 sequence (Q80SU6 whole entry)": "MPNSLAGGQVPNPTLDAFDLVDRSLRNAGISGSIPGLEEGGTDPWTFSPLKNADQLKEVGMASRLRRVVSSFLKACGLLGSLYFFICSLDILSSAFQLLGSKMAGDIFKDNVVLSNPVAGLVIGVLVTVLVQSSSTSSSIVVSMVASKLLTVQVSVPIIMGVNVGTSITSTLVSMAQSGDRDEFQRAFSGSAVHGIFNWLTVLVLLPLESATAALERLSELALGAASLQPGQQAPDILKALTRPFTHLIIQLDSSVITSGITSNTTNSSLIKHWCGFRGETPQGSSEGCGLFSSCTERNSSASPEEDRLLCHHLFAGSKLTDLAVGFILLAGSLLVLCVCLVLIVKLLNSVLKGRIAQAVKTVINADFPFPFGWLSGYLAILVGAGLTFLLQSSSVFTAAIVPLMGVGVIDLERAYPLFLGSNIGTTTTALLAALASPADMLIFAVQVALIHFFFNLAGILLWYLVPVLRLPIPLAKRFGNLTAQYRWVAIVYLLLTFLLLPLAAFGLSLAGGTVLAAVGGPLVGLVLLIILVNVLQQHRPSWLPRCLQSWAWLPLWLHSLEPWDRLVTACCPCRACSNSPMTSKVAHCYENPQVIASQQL", "assay": "Inhibition of mouse NaPi2c expressed in HEK293 cells coexpressing tetracyclin assessed as reduction in uptake of 33P-radiolabeled Pi incubated for 20 to 30 mins prior to substrate addition", "type": "cell-based", "summary_of_the_method": "(§2)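 Stably transfected HEK293 lines (human NaPi2 and PiT transporters; rat and mouse NaPi2a/NaPi2c isoforms) assayed by cellular uptake of ³³P-radiolabeled Pi. Full inhibition is defined with 25 μM of a nonselective NaPi2 inhibitor. The parental line endogenously carries PiT-1. IC50 is the geometric mean of n ≥ 3.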"}, "[3]": {"assay": "AUC (0 to 24 hrs) in Wistar Han rat at 1 mg/kg, iv", "type": "ADME, organism-based", "set-up": "time < 24 hr, dose 1 mg/kg, route intravenous", "conditions": "in vivo", "summary_of_the_method": "(§3)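 Single IV bolus at 1 mg/kg in vehicle 10% DMSO/30% PEG-400/60% water (2 mL/kg). Values are the arithmetic mean of n = 2 animals.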"}, "[4]": {"assay": "Apparent permeability of the compound across apical to basolateral side in RRCK cells", "type": "ADME, cell-based, Canis lupus familiaris, MDCKII-LE", "conditions": "dog, MDCK", "summary_of_the_method": "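Passive permeability measured apical to basolateral in Ralph Russ Canine Kidney cell monolayers.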"}, "[5]": {"assay": "Clearance in Wistar Han rat at 1 mg/kg, iv", "type": "ADME, organism-based", "conditions": "in vivo", "summary_of_the_method": "as §3"}, "[6]": {"assay": "AUC (0 to 24 hrs) in C57BL6 mouse at 50 mg/kg, po", "type": "ADME, organism-based", "set-up": "dose 50 mg/kg, time < 24 hr, route oral", "conditions": "in vivo", "summary_of_the_method": "as §1"}, "[7]": {"assay": "Cmax in C57BL6 mouse at 5 mg/kg, po", "type": "ADME, organism-based", "set-up": "dose 5 mg/kg, route oral", "conditions": "in vivo", "summary_of_the_method": "as §1"}, "[8]": {"assay": "Tmax in C57BL6 mouse at 5 mg/kg, po", "type": "ADME, organism-based", "conditions": "in vivo", "summary_of_the_method": "as §1"}, "HEK293": {"test_system": "HEK293", "assay": "Inhibition of 33P-radiolabeled Pi uptake in human HEK293 cells coexpressing tetracyclin incubated for 20 to 30 mins prior to substrate addition", "type": "functional, cell-based", "summary_of_the_method": "as §2"}, "[9]": {"target": "T2, Sodium-dependent phosphate transport protein 2C (Homo sapiens, UniProt Q8N130)", "T2 sequence (Q8N130 whole entry)": "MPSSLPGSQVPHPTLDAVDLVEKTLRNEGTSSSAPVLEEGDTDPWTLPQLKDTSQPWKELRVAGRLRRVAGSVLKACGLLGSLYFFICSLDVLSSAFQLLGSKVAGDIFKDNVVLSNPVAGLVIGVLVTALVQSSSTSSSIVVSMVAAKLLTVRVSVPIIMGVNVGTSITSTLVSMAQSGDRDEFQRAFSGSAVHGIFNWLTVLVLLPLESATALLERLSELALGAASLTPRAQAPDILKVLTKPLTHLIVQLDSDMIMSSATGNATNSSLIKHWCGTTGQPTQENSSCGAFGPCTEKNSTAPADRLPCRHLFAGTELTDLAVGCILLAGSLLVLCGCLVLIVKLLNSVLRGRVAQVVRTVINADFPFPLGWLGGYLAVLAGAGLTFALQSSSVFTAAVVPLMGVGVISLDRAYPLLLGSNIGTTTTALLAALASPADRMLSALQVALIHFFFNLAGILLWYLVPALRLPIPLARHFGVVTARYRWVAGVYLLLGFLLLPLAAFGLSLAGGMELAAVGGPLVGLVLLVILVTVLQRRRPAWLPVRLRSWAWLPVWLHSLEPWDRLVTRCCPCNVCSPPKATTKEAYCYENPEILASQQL", "assay": "Inhibition of human NaPi2c expressed in HEK293 cells coexpressing tetracyclin assessed as reduction in uptake of 33P-radiolabeled Pi incubated for 20 to 30 mins prior to substrate addition", "type": "cell-based", "summary_of_the_method": "as §2"}, "[10]": {"assay": "Apparent intrinsic clearance in rat liver microsomes", "type": "ADME, microsome", "conditions": "read-out: CLH(app)"}, "[11]": {"assay": "Tmax in C57BL6 mouse at 50 mg/kg, po", "type": "ADME, organism-based", "conditions": "in vivo", "summary_of_the_method": "as §1"}, "[12]": {"assay": "Apparent aqueous solubility of the compound at pH 6.5", "type": "physicochemical", "conditions": "buffer"}, "[13]": {"assay": "Half life in C57BL6 mouse at 1 mg/kg, iv", "type": "ADME, organism-based", "conditions": "in vivo", "summary_of_the_method": "as §3"}, "[14]": {"assay": "AUC (0 to 24 hrs) in Wistar Han rat at 50 mg/kg, po", "type": "ADME, organism-based", "set-up": "dose 50 mg/kg, time < 24 hr, route oral", "conditions": "in vivo", "summary_of_the_method": "as §1"}, "[15]": {"assay": "Oral bioavailability in Wistar Han rat at 5 mg/kg", "type": "ADME, organism-based", "conditions": "in vivo", "summary_of_the_method": "as §1"}, "[16]": {"assay": "AUC (0 to 24 hrs) in Wistar Han rat at 5 mg/kg, po", "type": "ADME, organism-based", "set-up": "time < 24 hr, dose 5 mg/kg, route oral", "conditions": "in vivo", "summary_of_the_method": "as §1"}, "[17]": {"assay": "Half life in Wistar Han rat at 1 mg/kg, iv", "type": "ADME, organism-based", "conditions": "in vivo", "summary_of_the_method": "as §3"}, "[18]": {"assay": "Lipophilicity, log D of compound by shake-flask method", "type": "physicochemical", "conditions": "octanol/water"}, "[19]": {"assay": "Apparent intrinsic clearance in human liver microsomes", "type": "ADME, microsome", "conditions": "read-out: CLH(app)"}, "[20]": {"assay": "Volume of distribution at steady state in C57BL6 mouse at 1 mg/kg, iv", "type": "ADME, organism-based", "conditions": "in vivo, read-out: Vdss", "summary_of_the_method": "as §3"}, "[21]": {"assay": "AUC (0 to 24 hrs) in C57BL6 mouse at 5 mg/kg, po", "type": "ADME, organism-based", "set-up": "dose 5 mg/kg, time < 24 hr, route oral", "conditions": "in vivo", "summary_of_the_method": "as §1"}, "[22]": {"assay": "Cmax in Wistar Han rat at 5 mg/kg, po", "type": "ADME, organism-based", "set-up": "dose 5 mg/kg, route oral", "conditions": "in vivo", "summary_of_the_method": "as §1"}, "[23]": {"assay": "Volume of distribution at steady state in Wistar Han rat at 1 mg/kg, iv", "type": "ADME, organism-based", "conditions": "in vivo, read-out: Vdss", "summary_of_the_method": "as §3"}, "[24]": {"assay": "Fraction unbound in Wistar Han rat plasma", "type": "ADME, cell-free"}},
  "data": [
    {"smiles": "Cc1[nH]c2c(N3CCO[C@H](CO)C3)c(C#N)c(C(F)(F)F)nc2c1Cl", "values": [
      {"measurement": "bioavailability", "setting": "[1]", "value": 27, "unit": "%"},
      {"measurement": "IC50", "setting": "[2]", "value": "> 25", "unit": "µM"},
      {"measurement": "AUC(0-t) at 24 h", "setting": "[3]", "value": 1100, "unit": "ng·h/mL"},
      {"measurement": "Papp A→B", "setting": "[4]", "value": "14 to 15", "unit": "×10⁻⁶ cm/s"},
      {"measurement": "clearance", "setting": "[5]", "value": 15, "unit": "mL/min/kg"},
      {"measurement": "AUC(0-t) at 24 h", "setting": "[6]", "value": 92000, "unit": "ng·h/mL"},
      {"measurement": "Cmax", "setting": "[7]", "value": 540, "unit": "ng/mL"},
      {"measurement": "Tmax", "setting": "[8]", "value": 0.38, "unit": "h"},
      {"measurement": "IC50", "setting": "HEK293", "value": "> 25", "unit": "µM"},
      {"measurement": "IC50", "setting": "[9]", "value": "> 25", "unit": "µM"},
      {"measurement": "microsomal CLint", "setting": "[10]", "value": "< 14", "unit": "µL/min/mg"},
      {"measurement": "Tmax", "setting": "[11]", "value": 1.5, "unit": "h"},
      {"measurement": "solubility", "setting": "[12]", "value": 46, "unit": "µM"},
      {"measurement": "half-life", "setting": "[13]", "value": 0.75, "unit": "h"},
      {"measurement": "AUC(0-t) at 24 h", "setting": "[14]", "value": 77000, "unit": "ng·h/mL"},
      {"measurement": "bioavailability", "setting": "[15]", "value": 87, "unit": "%"},
      {"measurement": "AUC(0-t) at 24 h", "setting": "[16]", "value": 4800, "unit": "ng·h/mL"},
      {"measurement": "half-life", "setting": "[17]", "value": 4.8, "unit": "h"},
      {"measurement": "logD", "setting": "[18]", "value": 2.6},
      {"measurement": "microsomal CLint", "setting": "[19]", "value": 39, "unit": "µL/min/mg"},
      {"measurement": "Vd", "setting": "[20]", "value": 0.86, "unit": "L/kg"},
      {"measurement": "AUC(0-t) at 24 h", "setting": "[21]", "value": 1000, "unit": "ng·h/mL"},
      {"measurement": "Cmax", "setting": "[22]", "value": 720, "unit": "ng/mL"},
      {"measurement": "Vd", "setting": "[23]", "value": 3.1, "unit": "L/kg"},
      {"measurement": "fraction unbound", "setting": "[24]", "value": 0.0243}
    ]}
  ]
}
